Data set [1] relates to BV-2. The experiment in a line: Inhibition of LPS-induced nitric oxide production in mouse BV2 cells after 24 hrs by Griess assay. Format: functional, cell-based. The note with it: BV-2, 24 h. The essentials: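 BV-2 murine microglia in DMEM with 10% heat-inactivated FBS, seeded at 2 × 10^4/well and grown 24 h. Given compound at five concentrations with 1 μg/mL LPS (E. coli 0111:B4) for 24 h; quercetin reference. Supernatant nitrite measured by Griess reagents I and II at A540 against a sodium nitrite standard curve; IC50 as concentration halving NO.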

Data set [2] in a line: Cytotoxicity against LPS-induced mouse BV2 cells assessed as cell viability after 24 hrs by MTT assay. As to conditions: read-out: Activity. Format: cell-based, BV-2. More on the design: concentration or dose not given beside the values. In short, it runs like this:
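BV-2 cells seeded at 2 × 10^3 per 100 μL and grown 24 h, then given compound at various concentrations plus LPS for 24 h; DMSO alone as negative control. MTT (5 mg/mL stock, 10 μL) added for 4 h at 37 °C, lysed overnight in SDS/[…]/HCl buffer, absorbance 570 nm.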

In data set [3] the test system is PC-3. The data set is described as follows: Cytotoxicity against human PC3 cells after 72 hrs by sulforhodamine B assay. The note with it: PC-3, 72 h. In kind it is functional, cell-based. In short, it runs like this: (§1)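 SRB assay. Exponentially growing cells at 2.5 × 10^4 cells/mL attached, then given fresh medium with a range of concentrations for 72 h at 37 °C; four replicate wells; 0.1% DMSO negative control, doxorubicin reference. Fixed in cold 10% TCA 1 h at 4 °C, stained with 0.4% SRB, dye dissolved in 10 mM Tris, A560; viability relative to control; IC50 from dose–response curves.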

Data set [4] relates to HepG2. The experiment in a line: Cytotoxicity against human HepG2 cells after 72 hrs by sulforhodamine B assay. The note with it: HepG2, 72 h. In kind it is functional, cell-based. In short, it runs like this:
as §1

Data set [5] concerns HepG2. The data set is described as follows: Cell cycle arrest in human HepG2 cells assessed as accumulation at S-phase at 0.5 uM after 24 hrs by propidium iodide staining based flow cytometry (reference value: 25.5%). In kind it is functional. The essentials:
(§2)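 HepG2 cells exposed 24 h to 0.5, 1.0 or 5.0 μM, with DMSO control; washed in cold PBS, fixed in ice-cold 95% ethanol at 4 °C for at least 2 h, then PI-stained 30 min at 37 °C. Cell-cycle phases read by flow cytometry on 10 000 cells per sample; three independent experiments.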

Data set [6] relates to HepG2. The experiment in a line: Cell cycle arrest in human HepG2 cells assessed as accumulation at S-phase at 5 uM after 24 hrs by propidium iodide staining based flow cytometry (reference value: 25.5%). Format: functional. In short, it runs like this: as §2
Data set [7] relates to HepG2. The data set is described as follows: Induction of apoptosis in human HepG2 cells assessed as cell shrinkage at 5 to 10 uM after 48 hrs by Hoechst 33342 staining based fluorescence microscopic analysis. In kind it is functional. The essentials:
(§3)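 1 × 10^6 HepG2 cells on coverslips treated 48 h at 1.0, 5.0 or 10 μM; DMSO control. Fixed 30 min in 4% paraformaldehyde, Hoechst 33342 stained 10 min at room temperature in the dark, PBS-washed, nuclear morphology viewed by fluorescence microscopy.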

The test system of data set [8] is HepG2. The experiment in a line: Cell cycle arrest in human HepG2 cells assessed as accumulation at G1-phase at 5 uM after 24 hrs by propidium iodide staining based flow cytometry (reference value: 62.3%). In kind it is functional. In short, it runs like this:
as §2

The subject of data set [9] is HepG2. The experiment in a line: Induction of apoptosis in human HepG2 cells assessed as late apoptotic cells at 0.5 uM after 48 hrs by annexin-V-FITC/propidium iodide staining based flow cytometry (reference value: 0.51%). Format: functional.
Data set [10] concerns HepG2. The experiment in a line: Cell cycle arrest in human HepG2 cells assessed as accumulation at G2-phase at 5 uM after 24 hrs by propidium iodide staining based flow cytometry (reference value: 9.61%). In kind it is functional. The essentials: as §2
In data set [11] the test system is HepG2. The data set is described as follows: Cell cycle arrest in human HepG2 cells assessed as accumulation at G2-phase at 1 uM after 24 hrs by propidium iodide staining based flow cytometry (reference value: 9.61%). Format: functional. The essentials:
as §2

The subject of data set [12] is HepG2. The experiment in a line: Induction of apoptosis in human HepG2 cells assessed as necrotic cells at 0.5 uM after 48 hrs by annexin-V-FITC/propidium iodide staining based flow cytometry (reference value: 1.82%). In kind it is functional.
In data set [13] the test system is HepG2. The experiment in a line: Induction of apoptosis in human HepG2 cells assessed as necrotic cells at 1 uM after 48 hrs by annexin-V-FITC/propidium iodide staining based flow cytometry (reference value: 1.82%). Format: functional.
In data set [14] the test system is HepG2. The data set is described as follows: Induction of apoptosis in human HepG2 cells assessed as late apoptotic cells at 1 uM after 48 hrs by annexin-V-FITC/propidium iodide staining based flow cytometry (reference value: 0.51%). In kind it is functional.
The subject of data set [15] is HepG2. The data set is described as follows: Induction of apoptosis in human HepG2 cells assessed as early apoptotic cells at 5 uM after 48 hrs by annexin-V-FITC/propidium iodide staining based flow cytometry (reference value: 0.33%). In kind it is functional.
Data set [16] relates to HepG2. The data set is described as follows: Cell cycle arrest in human HepG2 cells assessed as accumulation at G1-phase at 0.5 uM after 24 hrs by propidium iodide staining based flow cytometry (reference value: 62.3%). Format: functional. The essentials: as §2
Data set [17] deals with HepG2. The data set is described as follows: Induction of apoptosis in human HepG2 cells assessed as chromatin condensation at 5 to 10 uM after 48 hrs by Hoechst 33342 staining based fluorescence microscopic analysis. In kind it is functional, cell-based. The essentials:
as §3

Data set [18] has as its system HepG2. The experiment in a line: Cell cycle arrest in human HepG2 cells assessed as accumulation at G2-phase at 0.5 uM after 24 hrs by propidium iodide staining based flow cytometry (reference value: 9.61%). Format: functional. The essentials:
as §2

In data set [19] the test system is HepG2. The data set is described as follows: Induction of apoptosis in human HepG2 cells assessed as early apoptotic cells at 1 uM after 48 hrs by annexin-V-FITC/propidium iodide staining based flow cytometry (reference value: 0.33%). In kind it is functional.
Data set [20] has as its system HepG2. The data set is described as follows: Induction of apoptosis in human HepG2 cells assessed as necrotic cells at 5 uM after 48 hrs by annexin-V-FITC/propidium iodide staining based flow cytometry (reference value: 1.82%). Format: functional.
Data set [21] concerns HepG2. The experiment in a line: Cell cycle arrest in human HepG2 cells assessed as accumulation at G1-phase at 1 uM after 24 hrs by propidium iodide staining based flow cytometry (reference value: 62.3%). In kind it is functional. The essentials: as §2
The test system of data set [22] is HepG2. The experiment in a line: Induction of apoptosis in human HepG2 cells assessed as early apoptotic cells at 0.5 uM after 48 hrs by annexin-V-FITC/propidium iodide staining based flow cytometry (reference value: 0.33%). Format: functional.
Data set [23] has as its system HepG2. The experiment in a line: Cell cycle arrest in human HepG2 cells assessed as accumulation at S-phase at 1 uM after 24 hrs by propidium iodide staining based flow cytometry (reference value: 25.5%). Format: functional. In short, it runs like this:
as §2

Data set [24] concerns HepG2. The data set is described as follows: Induction of apoptosis in human HepG2 cells assessed as late apoptotic cells at 5 uM after 48 hrs by annexin-V-FITC/propidium iodide staining based flow cytometry (reference value: 0.51%). Format: functional.

The source made the active and inactive calls. No cut-off for these calls is given here.

`CO[C@H]1/C=C/C=C/C=C/C[C@H](OC(=O)[C@@H](C)NC(=O)C(C)C)[C@H](C)[C@@H](O)/C(C)=C\CCc2cc(O)cc(c2)NC(=O)C1`: the IC50 turned out to be 2900 nM in data set [1], 4400 nM in data set [3] and 400 nM in data set [4]. Also, in [2], the viability at 24 h was 85.4%.

With `CO[C@H]1/C=C/C=C/C=C/C[C@H](OC(=O)[C@@H](C)NC(=O)CCC(C)C)[C@H](C)[C@@H](O)/C(C)=C\CCc2cc(O)cc(c2)NC(=O)C1`, the values for the IC50 in data set [1], in data set [3] and in data set [4] were 180 nM, 4200 nM and 200 nM, respectively. For the same molecule, the viability at 24 h in [2] came to 82.5%.

`COc1cccc2c1C(=O)c1c(O)c3c(c(O)c1C2=O)C[C@@](O)(C(=O)CO)C[C@@H]3O[C@H]1C[C@H](N)[C@H](O)[C@H](C)O1` [DOXORUBICIN]: the half-inhibitory concentration (IC50) in data set [3] came to 800 nM; in data set [4], 700 nM.

For the molecule `CO[C@H]1/C=C/C=C/C=C/C[C@H](O)[C@H](C)[C@@H](OC(=O)[C@@H](C)NC(=O)C2CCCCC2)/C(C)=C\CCc2cc(O)cc(c2)NC(=O)C1`, the concentration for half-maximal inhibition (IC50) was found to be 300 nM in data set [1], 10200 nM in [3] and 17600 nM in data set [4]. Further, the viability at 24 h in data set [2] came to 93.1%.

With `CO[C@H]1/C=C/C=C/C=C/C[C@H](OC(=O)[C@@H](C)NC(=O)C2=CCCCC2)[C@H](C)[C@@H](O)/C(C)=C\CCc2cc(O)cc(c2)NC(=O)C1`, the IC50 in [1] is 30 nM; in data set [3], 700 nM; in data set [4], 200 nM. The viability at 24 h in [2] is 94.3%.

In the case of `CCC(C)C(=O)N[C@H](C)C(=O)O[C@H]1C/C=C/C=C/C=C/[C@H](OC)CC(=O)Nc2cc(O)cc(c2)CC/C=C(/C)[C@H](O)[C@H]1C` (some centres undefined), the IC50 in data set [1] was determined as 480 nM; in data set [3] it was 2600 nM; in data set [4] it was 500 nM. In data set [2], the viability at 24 h was determined as 76.3%.

`CO[C@H]1/C=C/C=C/C=C/C[C@H](OC(=O)[C@@H](C)NC(=O)CC(C)C)[C@H](C)[C@@H](O)/C(C)=C\CCc2cc(O)cc(c2)NC(=O)C1`: the concentration for half-maximal inhibition (IC50) was found to be 1100 nM in [1], 4500 nM in data set [3] and 1000 nM in [4]. In addition, the viability at 24 h in data set [2] was 92.7%.

As to `CO[C@H]1/C=C/C=C/C=C/C[C@H](OC(=O)[C@@H](C)NC(=O)CCCC(C)C)[C@H](C)[C@@H](O)/C(C)=C\CCc2cc(O)cc(c2)NC(=O)C1`, the IC50 in data set [1] came to 90 nM; in [3] it was 2700 nM; in [4], 100 nM. The Activity worked out at 24.7% in [5]; 38.6% in [6]; 42.4% in data set [8]; 1.25% in [9]; 12.6% in data set [10]; 12.4% in data set [11]. Moreover, the Activity in [12] is 1.98%; in data set [13], 2.1%; in data set [14] it was 1.66%; in data set [15], 17.63%; in data set [16], 59.1%; in [18], 14.2%. Also, the Activity in data set [19] worked out at 9.53%; in data set [20], 3.66%; in [21], 37.1%; in [22], 5.11%; in data set [23], 34.5%; in [24], 5.67%. Further, the result in data set [7] and in data set [17] was Active. In addition, the viability at 24 h in data set [2] was 83.8%.

For `O=c1c(O)c(-c2ccc(O)c(O)c2)oc2cc(O)cc(O)c12` [QUERCETIN], the IC50 in data set [1] turned out to be 2400 nM. Moreover, the viability at 24 h in data set [2] turned out to be 99.2%.

Regarding `CCCC(=O)N[C@H](C)C(=O)O[C@H]1C/C=C/C=C/C=C/[C@H](OC)CC(=O)Nc2cc(O)cc(c2)CC/C=C(/C)[C@H](O)[C@H]1C`, the results for the IC50 in data set [1], in data set [3] and in [4] were 1700 nM, 4500 nM and 3000 nM, respectively. The viability at 24 h in data set [2] came out at 96%.

With `CC.CO[C@H]1/C=C/C=C/C=C/C[C@H](O)[C@H](C)[C@@H](OC(=O)[C@@H](C)NC(=O)CC(C)C)/C(C)=C\CCc2cc(O)cc(c2)NC(=O)C1`, the IC50 stood at 8300 nM in data set [1], 11900 nM in [3] and 20500 nM in data set [4]. Also, the viability at 24 h in data set [2] was determined as 83.1%.

For `CO[C@H]1/C=C/C=C/C=C/C[C@H](OC(=O)[C@@H](C)NC(=O)C2CCCCC2)[C@H](C)[C@@H](O)/C(C)=C\CCc2cc(O)cc(c2)NC(=O)C1` [TRIENOMYCIN A], the half-maximal inhibitory concentration (IC50) in data set [1] stood at 20 nM; in [3], 400 nM; in [4] it was 200 nM. In addition, in [2], the viability at 24 h stood at 95.2%.

The record behind these values is ChEMBL document CHEMBL4196167, “Ansamycins with Antiproliferative and Antineuroinflammatory Activity from Moss-Soil-Derived Streptomyces cacaoi subsp. asoensis H2S5” (J Nat Prod, 2018).
